A value given as a limit tells only on which side of the number the result lay.

Experimental findings from ChEMBL document CHEMBL1134364, “Antipsoriatic anthrones with modulated redox properties. 5. Potent inhibition of human keratinocyte growth, induction of keratinocyte differentiation, and reduced membrane damage by novel 10-arylacetyl-1,8-dihydroxy-9(10H)-anthracenones” (J Med Chem, 2001) are described below.

Data set [1] can be described thus: Concentration required to inhibit 50% growth of HaCaT cells. In kind it is functional, cell-based. Particulars: Homo sapiens. The essentials: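 HaCaT keratinocytes treated for 48 h. Proliferation read by counting dispersed cells under phase-contrast microscope. Growth inhibition tested for significance against control, N = 3, P < 0.01.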
Data set [2] in a line: Induction of Keratinocyte Differentiation in cross-linked envelope assay at 1 uM expressed as difference of the amount of cross-linked protein as a measure of HaCaT keratinocyte differentiation. Format: functional, Homo sapiens. In short, it runs like this: (§1)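 HaCaT cultures were 144 h post-confluent; medium replaced, compound added from DMSO stocks diluted in DMEM (final DMSO 0.2%), controls DMSO or medium alone, 48 h. Cells were detached with trypsin/EDTA, lysed in SDS/β-ME, dot-blotted, TCA-heated, Coomassie-stained and scanned. Value is cross-linked protein minus vehicle, per mg protein (Bradford), mean ± SEM of 3 experiments.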

Data set [3] in a line: (§2) Induction of Keratinocyte Differentiation in cross-linked envelope assay at 5 uM expressed as difference of the amount of cross-linked protein as a measure of HaCaT keratinocyte differentiation. Format: functional, Homo sapiens. In short, it runs like this:
as §1

Data set [4] can be described thus: Cytotoxic activity of LDH(mu) release in HaCaT cells was measured after treatment of 2 uM. In kind it is functional, Homo sapiens. The essentials:
(§3)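 HaCaT cells treated with 2 µM compound. Membrane damage read as lactate dehydrogenase activity (mU) released into the culture medium. N = 3, SD < 10%.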

Data set [5] is described as follows: Induction of Keratinocyte Differentiation in cross-linked envelope assay at 10 uM expressed as difference of the amount of cross-linked protein as a measure of HaCaT keratinocyte differentiation. In kind it is functional, Homo sapiens. The essentials: as §1
Data set [6] in a line: Deoxyribose degradation activity was measured as hydroxyl radical formation.
The nature of data set [7]: (§4) Cytotoxic activity of LDH(mu) release in HaCaT cells was measured after treatment with 2 uM of the compound. Format: functional, Homo sapiens. In short, it runs like this:
as §3

Data set [8] is described as follows: Inhibition of LTB4 biosynthesis in bovine polymorphonuclear leukocytes using nordihydroguaiaretic acid. In kind it is functional, cell-based, Bos taurus.
Data set [9] is described as follows: Partition coefficient (logP). Format: physicochemical. Conditions: octanol/water.
A short description of data set [10]: as §4. In kind it is cell-based. Particulars: human. In short, it runs like this: as §3
For a further data set, the system named is HaCaT. Described as §2. Format: cell-based. Particulars: Homo sapiens. The essentials: as §1

Compound `O=C1c2c(O)cccc2Cc2cccc(O)c21` [ANTHRALIN] returned an IC50 in data set [1] of 700 nM. The Activity in [2] is listed as 3.7 ug (mg of protein)-1; in data set [3] it was 4.9 ug (mg of protein)-1; in data set [5], 5.8 ug (mg of protein)-1. The compound also returned an LDH in data set [4] of 294 MU.

With `O=C1c2c(O)cccc2C(C(=O)Cc2c[nH]c3ccccc23)c2cccc(O)c21`, the IC50 in data set [1] was determined as 800 nM; in data set [8] it was 9000 nM. Moreover, the Activity is 1.8 ug (mg of protein)-1 in [2], < 0.3 in data set [6], 4.9 ug (mg of protein)-1 in [3] and 6.2 ug (mg of protein)-1 in [5]. The LDH in data set [7] turned out to be 174 MU. Also, the logP in data set [9] was found to be 3.77.

As for `COc1ccc(CC(=O)C2c3cccc(O)c3C(=O)c3c(O)cccc32)cc1`, the IC50 in [1] is 1100 nM; in [8] it was 500 nM. The Activity was 2.3 ug (mg of protein)-1 in data set [2], 5.3 ug (mg of protein)-1 in data set [3] and 5.8 ug (mg of protein)-1 in [5]. In data set [7], this compound returned an LDH of 143 MU.

`CN(O)C(=O)Cc1ccc(CC(=O)C2c3cccc(O)c3C(=O)c3c(O)cccc32)cc1`: the IC50 in data set [1] stood at 700 nM; in data set [8], 50 nM. For the same compound, the Activity in data set [2] is 2.8 ug (mg of protein)-1; in [6], 0.51; in data set [5], 6.2 ug (mg of protein)-1. The logP in [9] came to 3.02. The same compound displayed an LDH in [10] of 199 MU. The compound also returned an Activity (ug (mg of protein)-1) with HaCaT of 5.5.

As to `Cc1ccc(CC(=O)C2c3cccc(O)c3C(=O)c3c(O)cccc32)cc1`, 700 nM corresponded to half-maximal inhibition in [1] (IC50). Moreover, the results for the Activity in data set [2], in [3] and in data set [5] were 2.1 ug (mg of protein)-1, 4.2 ug (mg of protein)-1 and 5.1 ug (mg of protein)-1, respectively. Besides, the LDH in data set [7] was 145 MU. The compound further gave a logP in data set [9] of 4.54.
